Molecules are shown by their SMILES. Entries after “also recorded” stand apart in the source; their conditions may differ.

We go through five compounds from PMC4855275 (Experimental & Molecular Medicine, 2016).

Series [1] addresses T1, PAK1^T423E (Homo sapiens, UniProt Q13153, T423E). The note with it: reported; ref [11], [12]; cited from earlier work.
The next series concerns Wt-PAK1 (full-length). The note with it: reported; ref [11], [12]; cited from earlier work.
The next series concerns the target full-length PAK3 (Homo sapiens, UniProt O75914). Put plainly: In vitro inhibition of PAK family members, PAK3. The class given is biochemical. The note with it: 40 μM, with Cdc42•GTP.
Series [2] concerns the target PAK1^T423E/LL (H83L/H86L) (Homo sapiens, UniProt Q13153, H83L/H86L/T423E). Put plainly: In vitro kinase assay with LL mutant of active PAK1. The class given is biochemical. The conditions noted are these: 40 μM, 0.5 h. The procedure, abridged:
(§1)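 Preincubated with test compound or DMSO 0.5 h, 30 °C, then 5 μCi [γ-³²P]ATP 0.5 h, 30 °C. 15% SDS-PAGE; MBP phosphorylation read by autoradiography; total MBP immunoblot as loading control; ≥3 experiments.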

The next series deals with PBD of PAK1 (Wt-PBD) (Homo sapiens, UniProt Q13153). Put plainly: SPR binding to immobilized GST-PBD. The conditions noted are these: Kd for the compound–PBD interaction, 25 °C, 1:1 Langmuir model. The procedure, abridged: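 GST (reference) and wild-type GST-PBD amine-coupled to CM5 chips at about 10 000 RU. Runs at 25 °C in 10 mM HEPES, 150 mM NaCl, 0.005% P20, 0.4% DMSO, pH 7.4. Test compound injected at 12.5, 25, 50 or 100 μM, 20 μl min⁻¹. Kd taken as kd/ka from a 1:1 Langmuir fit. At least three independent experiments.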
PBD of PAK1 (Wt-PBD), sequence (Q13153 67-150): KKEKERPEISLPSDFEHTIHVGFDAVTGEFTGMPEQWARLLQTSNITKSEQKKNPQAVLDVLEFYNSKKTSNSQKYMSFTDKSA
A general note: In SPR one partner is held on a chip, and binding of the other changes the refractive index at the surface.

The test system of a further series is pMEK1^S298 in 293T cells. Nature of the series: MEK1 S298 phosphorylation downstream of PAK1. It is filed as cell-based. The note with it: 293T cells with myc-PAK1 and GFP-V12Cdc42, 20 μM, 2 h. The procedure, abridged: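 293T co-transfected with myc-PAK1 and GFP-V12Cdc42. After 24 h, test compound at 20 μM for 2 h. Lysates immunoblotted for pPAK1 T423 and pMEK S298; expressed proteins checked with anti-Myc and anti-GFP. Membranes blocked in 3% BSA/TBS-T, primary antibody 1 h RT, HRP secondary, chemiluminescence. At least three independent experiments.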

A further series has as its target full-length PAK1 (Homo sapiens, UniProt Q13153). Nature of the series: In vitro inhibition of PAK family members, PAK1. The class given is biochemical. The conditions noted are these: 40 μM, with Cdc42•GTP.
For another series, the system named is HeLa cells. Put plainly: Cell viability / cytotoxicity. The class given is cell-based. The conditions noted are these: for Light-induced cytotoxicity: during FRET analysis. The gist of the method:
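HeLa seeded at 2 × 10⁵ cells per ml. Test compound at 20 μM final for 2, 4, 6, 8 or 12 h at 37 °C. WST-8 then added (10% v/v final) for 2 h at 37 °C; absorbance read at 450 nm.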

The target in series [3] is T1, PAK1^T423E. Put plainly: In vitro PAK1 assay with active PAK1. The class given is biochemical. The note with it: 0.5 h; 40 μM in Figure 3c. The gist of the method:
as §1

Series [4] deals with myc-PAK1 (pT423) in HeLa cells (Homo sapiens, UniProt Q13153). Put plainly: Sorbitol-induced PAK1 autophosphorylation in cells. The class given is cell-based. The note with it: 20 μM for 2 h, then 0.4 M sorbitol. The gist of the method:
(§2)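 HeLa transfected (Lipofectamine, 24 h) with 2 μg myc-PAK1 or myc-PAK3 cDNA. Cells exposed to test compound 2 h, then 0.4 M sorbitol 0.5 h; lysed in HEPES/Triton buffer with NaF and vanadate. Immunoblotted with anti-phospho-group I PAK antibody (PAK1 T423; PAK3 T421); myc-PAK levels by anti-Myc; chemiluminescent detection; ≥3 experiments.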

In series [5] the target is myc-PAK3 (pT421) in HeLa cells (Homo sapiens, UniProt O75914). Nature of the series: Sorbitol-induced PAK3 autophosphorylation in cells. It is filed as cell-based. The conditions noted are these: 20 μM for 2 h, then 0.4 M sorbitol. The procedure, abridged:
as §2

The target of the next series is PBD-LL (H83L/H86L) (Homo sapiens, UniProt Q13153, H83L/H86L). Put plainly: SPR binding to mutated PBD. The note with it: 100 μM compound. The gist of the method: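 GST-tagged wild-type or H83L/H86L PAK1 PBD was expressed in E. coli, purified on glutathione-Sepharose, and amine-coupled to CM5 chips (~10 000 RU), with GST as control. Test compound (100 μM) was flowed at 20 μl min⁻¹, 25 °C, in 10 mM HEPES, 150 mM NaCl, 0.005% P20, 0.4% DMSO, pH 7.4. Sensorgrams were representative of ≥3 independent experiments.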
PBD-LL (H83L/H86L), sequence (Q13153 67-150 H83L/H86L): as the sequence (Q13153 67-150) above, with H17L, H20L counted along it

Series [6] concerns the target YFP-PBD and CFP-V12Cdc42 fusion proteins in HeLa cells (Homo sapiens, UniProt Q13153). Put plainly: FRET analysis of V12Cdc42–PBD interaction in cells. It is filed as cell-based. The note with it: 20 μM, 1.5 h. The gist of the method: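 HeLa on poly-L-lysine-coated coverslips transfected with YFP-PBD and CFP-V12Cdc42 plasmids. At 12 h post-transfection, DMSO or 20 μM test compound applied and imaged over 1.5 h (ex 433 nm; em 475 nm CFP, 530 nm FRET). Background-subtracted FRET/CFP ratio used as efficiency, normalised to time zero = 1; 16 cells per compound.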

The subject of series [7] is R1K3 (PAK1 CD replaced by PAK3 CD) in HeLa cells. Put plainly: CD-swapping experiment, R1K3. It is filed as cell-based. The note with it: 20 μM for 2 h, then 0.4 M sorbitol.
For series [8], the target named is Cdc42–PBD interaction (PBD of PAK1) (Homo sapiens, UniProt Q13153). Nature of the series: ELISA of the Cdc42–PBD interaction. It is filed as binding. The procedure, abridged:
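Wells coated overnight at 4 °C with His-tagged PAK1 PBD (1 μg ml⁻¹) in carbonate–bicarbonate buffer, pH 9.6; TBS-T washes. GST-Cdc42 loaded with GTPγS (0.5 h, RT), then GST-Cdc42(GTPγS) (100 ng ml⁻¹) with test compound for 0.5 h RT and 1 h 37 °C. Bound Cdc42 detected with HRP-anti-GST (200 ng ml⁻¹, 1 h, 37 °C) and ABTS (pH 5.6, 15–30 min); stopped with 1% SDS; A405.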
(ELISA stands for enzyme-linked immunosorbent assay.)

The next series addresses Cdc42–PBD interaction (Homo sapiens, UniProt Q13153). Nature of the series: SPR of Cdc42•GTP binding to immobilized PBD in presence of compound. The conditions noted are these: 10 µM compound.

Cdc42–PBD interaction (PBD of PAK1), sequence (Q13153 67-150): as the sequence (Q13153 67-150) above
full-length PAK1, sequence (Q13153 whole entry): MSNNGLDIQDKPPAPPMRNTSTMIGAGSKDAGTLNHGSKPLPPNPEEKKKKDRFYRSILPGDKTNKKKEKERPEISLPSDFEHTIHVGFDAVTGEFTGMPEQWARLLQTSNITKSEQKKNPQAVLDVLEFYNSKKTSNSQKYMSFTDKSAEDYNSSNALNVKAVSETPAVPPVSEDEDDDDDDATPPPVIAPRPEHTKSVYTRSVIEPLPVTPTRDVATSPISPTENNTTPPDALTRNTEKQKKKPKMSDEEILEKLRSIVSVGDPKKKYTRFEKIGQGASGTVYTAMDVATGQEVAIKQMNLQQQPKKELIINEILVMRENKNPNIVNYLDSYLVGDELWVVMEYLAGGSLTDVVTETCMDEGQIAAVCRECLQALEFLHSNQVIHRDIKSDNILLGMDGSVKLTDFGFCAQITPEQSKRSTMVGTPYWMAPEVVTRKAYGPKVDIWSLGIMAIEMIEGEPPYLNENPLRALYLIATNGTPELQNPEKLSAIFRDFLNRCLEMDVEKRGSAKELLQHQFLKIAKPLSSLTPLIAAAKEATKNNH
myc-PAK1 (pT423) in HeLa cells, sequence (Q13153 whole entry): as above
Cdc42–PBD interaction, sequence (Q13153 67-150): as the sequence (Q13153 67-150) above
myc-PAK3 (pT421) in HeLa cells, sequence (O75914 1-544 isoform O75914-2): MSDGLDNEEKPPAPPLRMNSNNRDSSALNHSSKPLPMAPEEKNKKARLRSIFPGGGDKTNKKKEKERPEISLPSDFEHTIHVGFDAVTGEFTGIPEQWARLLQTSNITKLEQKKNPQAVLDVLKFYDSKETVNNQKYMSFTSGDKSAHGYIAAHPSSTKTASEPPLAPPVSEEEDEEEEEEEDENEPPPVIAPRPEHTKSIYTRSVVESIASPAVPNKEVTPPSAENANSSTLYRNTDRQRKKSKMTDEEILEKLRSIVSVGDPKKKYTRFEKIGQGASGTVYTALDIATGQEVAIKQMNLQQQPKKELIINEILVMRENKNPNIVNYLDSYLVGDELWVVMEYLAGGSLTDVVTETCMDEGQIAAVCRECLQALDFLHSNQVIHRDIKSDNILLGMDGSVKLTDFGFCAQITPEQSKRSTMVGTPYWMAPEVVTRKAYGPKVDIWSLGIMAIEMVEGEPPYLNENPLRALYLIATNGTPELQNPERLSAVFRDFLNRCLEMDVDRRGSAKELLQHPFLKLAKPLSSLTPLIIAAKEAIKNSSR
T1 sequence (Q13153 whole entry T423E): as the sequence (Q13153 whole entry) above, with T423E counted along it
YFP-PBD and CFP-V12Cdc42 fusion proteins in HeLa cells, sequence (Q13153 67-150): as the sequence (Q13153 67-150) above
PAK1^T423E/LL (H83L/H86L), sequence (Q13153 whole entry H83L/H86L/T423E): as the sequence (Q13153 whole entry) above, with H83L, H86L, T423E counted along it
full-length PAK3, sequence (O75914 1-544 isoform O75914-2): as the sequence (O75914 1-544 isoform O75914-2) above

Regarding `Oc1ccc2ccccc2c1SSc1c(O)ccc2ccccc12` [IPA-3, 2,2′-dihydroxy-1,10-dinaphthyldisulfide], the “Susceptibility of PAK1^T423E to inhibition” value at PAK1^T423E [1] is on record as “not susceptible to inhibition”. Moreover, the “Inhibition of Cdc42-dependent activation of wild-type group I PAKs” value in the series with Wt-PAK1 (full-length) was “effectively inhibit”.
Consider `O=C1C=CC(=O)c2ccccc21` [compound 7, 1,4-naphthoquinone], for which the “Inhibition of full-length PAK3 (MBP phosphorylation)” value on full-length PAK3 is “suppressed the activities of both PAK1 and PAK3 to a similar degree”. Besides, the “Inhibitory effect on PAK1^T423E/LL” value in [2] was “little inhibitory effect”. Also, at PBD of PAK1 (Wt-PBD), the Kd is < 7 µM. The “pMEK1^S298 levels” value in the series with pMEK1^S298 in 293T cells is listed as “markedly decreased”. Further, the “Inhibition of full-length PAK1 (MBP phosphorylation)” value (“Inhibition of full-length PAK1” below) at full-length PAK1 was “suppressed the activities of both PAK1 and PAK3 to a similar degree”. Besides, the Cytotoxicity result in the series with HeLa cells (HeLa cells, 20 μM) is given as “no significant cytotoxicity”. Moreover, the “MBP phosphorylation by PAK1^T423E” value on PAK1^T423E [3] is “markedly suppressed”. The “PAK1 autophosphorylation (pT423)” value in series [4] is given as “greatly suppressed; also recorded: almost completely inhibited”. Further, the “PAK3 autophosphorylation (pT421)” value in series [5] is listed as “greatly suppressed; also recorded: specifically inhibited”. For the same compound, on PBD-LL (H83L/H86L), the “Binding affinity to PBD-LL compared with Wt-PBD” value is “significantly reduced (to approximately half of those for Wt-PBD binding)”. In [6], the FRET efficiency entry was “decreased”. In series [7], the “Inhibition of sorbitol-activated R1K3” value is listed as “almost completely inhibited”.
In the case of `COC(=O)C1=CC(=O)c2ccccc2C1=O` [compound 8, 2-methoxycarbonyl-1,4-naphthoquinone], the Kd at PBD of PAK1 (Wt-PBD) was < 7 µM. The “Binding affinity to PBD-LL compared with Wt-PBD” value on PBD-LL (H83L/H86L) is “significantly reduced (to approximately half of those for Wt-PBD binding)”. The “Inhibitory activity on the Cdc42–PBD interaction” value (from here on “Inhibitory activity”) in [8] is given as “high inhibitory activities”.
As to `O=C1C=C(Br)C(=O)c2ccccc21` [compound 13, 2-Bromo-1,4-NQ], on full-length PAK1, the “Inhibition of full-length PAK1” value was “selective inhibition of PAK1”. In addition, the Light-induced cytotoxicity entry in the series with HeLa cells was “light-induced cytotoxicity”. At Cdc42–PBD interaction, the “Interference with the Cdc42–PBD interaction” value was “effectively interfered with the Cdc42–PBD interaction”. Moreover, in series [4], the “PAK1 autophosphorylation (pT423)” value is listed as “only weakly suppressed”. In [8], the “Inhibitory activity” value was “high inhibitory activities”.
Regarding `O=C1C=C(Cl)C(=O)c2ccccc21` [compound 14, 2-Chloro-1,4-NQ], the “Inhibition of full-length PAK1” value at full-length PAK1 is “selective inhibition of PAK1”. Also, the Light-induced cytotoxicity entry in the series on HeLa cells is listed as “light-induced cytotoxicity”. In addition, the “Interference with the Cdc42–PBD interaction” value at Cdc42–PBD interaction is reported as “effectively interfered with the Cdc42–PBD interaction”. Moreover, the “PAK1 autophosphorylation (pT423)” value in series [4] was “greatly suppressed; also recorded: almost completely inhibited”. In addition, the “Inhibition of sorbitol-activated R1K3” value in series [7] is reported as “almost completely inhibited”. Further, the “Inhibitory activity” value in series [8] is “high inhibitory activities”.

What is called Kd is the constant that tells how readily two partners part at equilibrium.
